Here are results for 32 compounds from ChEMBL document CHEMBL2311500, “Identification and characterization of small molecules as potent and specific EPAC2 antagonists” (J Med Chem, 2013).

pIC50: −log10 of the molar value. Calls of active or inactive are those of the source. No cut-off for these calls is given here.

The target in experiment [1] is T1, Rap guanine nucleotide exchange factor 4 (Homo sapiens, UniProt Q8WZA2). Briefly: Antagonist activity at recombinant EPAC2 (unknown origin) assessed 8-NBD-cAMP substrate fluorescence intensity by substrate competing assay.
Target sequence in this assay (Q8WZA2 whole entry): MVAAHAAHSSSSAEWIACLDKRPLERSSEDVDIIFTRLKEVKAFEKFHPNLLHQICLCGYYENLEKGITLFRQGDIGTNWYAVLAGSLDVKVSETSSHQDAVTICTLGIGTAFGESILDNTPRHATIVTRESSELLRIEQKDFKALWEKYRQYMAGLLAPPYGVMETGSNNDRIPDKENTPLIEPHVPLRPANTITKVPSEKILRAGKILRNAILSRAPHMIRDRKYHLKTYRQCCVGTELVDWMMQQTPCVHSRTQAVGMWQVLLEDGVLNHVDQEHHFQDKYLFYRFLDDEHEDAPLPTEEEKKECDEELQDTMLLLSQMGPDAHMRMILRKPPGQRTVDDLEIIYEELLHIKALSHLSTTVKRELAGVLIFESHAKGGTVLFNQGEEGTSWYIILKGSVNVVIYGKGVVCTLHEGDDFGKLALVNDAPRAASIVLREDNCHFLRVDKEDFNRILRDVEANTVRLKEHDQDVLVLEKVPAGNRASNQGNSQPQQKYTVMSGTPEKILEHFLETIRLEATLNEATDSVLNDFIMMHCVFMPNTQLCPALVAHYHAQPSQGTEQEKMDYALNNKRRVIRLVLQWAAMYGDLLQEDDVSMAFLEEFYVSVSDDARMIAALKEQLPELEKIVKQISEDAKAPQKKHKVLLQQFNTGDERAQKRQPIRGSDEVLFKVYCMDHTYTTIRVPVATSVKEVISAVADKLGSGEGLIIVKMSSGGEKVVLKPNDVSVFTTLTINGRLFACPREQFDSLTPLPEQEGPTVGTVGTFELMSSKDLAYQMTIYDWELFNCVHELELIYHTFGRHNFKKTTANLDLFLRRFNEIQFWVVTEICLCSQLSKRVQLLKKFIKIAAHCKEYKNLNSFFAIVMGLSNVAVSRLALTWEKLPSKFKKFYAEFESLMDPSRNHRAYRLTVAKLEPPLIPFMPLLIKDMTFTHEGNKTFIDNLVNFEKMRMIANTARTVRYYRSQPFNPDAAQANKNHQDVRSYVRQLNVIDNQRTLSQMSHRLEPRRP
Experiment [2] concerns the target T1, Rap guanine nucleotide exchange factor 4. Kind of experiment: Inhibition of recombinant EPAC2 (unknown origin) assessed as inhibition of cAMP-mediated guanine nucleotide exchange factor activity at 25 uM by spectrofluorometric analysis. The essentials: (§1)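 Purified recombinant full-length EPAC1 or EPAC2 with 0.2 µM Mant-GDP-loaded Rap1B(1-167) in 50 mM Tris pH 7.5, 50 mM NaCl, 5 mM MgCl2, 1 mM DTT and 20 µM unlabeled GDP. […] Fluorescence decay (ex 366/em 450 nm) was recorded every 60 s over 6000 s.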
Target sequence in this assay (Q8WZA2 whole entry, looked up): as the sequence (Q8WZA2 whole entry) above

The species entered for experiment [3] is Homo sapiens. Briefly: Inhibition of PKA2 (unknown origin) assessed as inhibition of cAMP-induced activation at 25 uM by spectrophotometric analysis. In outline:
(§2)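 Coupled pyruvate kinase/lactate dehydrogenase assay following NADH oxidation at 340 nm, at room temperature. The reaction was started with Kemptide (0.26 mM final). H89 (25 µM) served as the inhibition control.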

Experiment [4] deals with T2, Rap guanine nucleotide exchange factor 3 (Homo sapiens) (UniProt O95398).
T2 sequence (whole entry): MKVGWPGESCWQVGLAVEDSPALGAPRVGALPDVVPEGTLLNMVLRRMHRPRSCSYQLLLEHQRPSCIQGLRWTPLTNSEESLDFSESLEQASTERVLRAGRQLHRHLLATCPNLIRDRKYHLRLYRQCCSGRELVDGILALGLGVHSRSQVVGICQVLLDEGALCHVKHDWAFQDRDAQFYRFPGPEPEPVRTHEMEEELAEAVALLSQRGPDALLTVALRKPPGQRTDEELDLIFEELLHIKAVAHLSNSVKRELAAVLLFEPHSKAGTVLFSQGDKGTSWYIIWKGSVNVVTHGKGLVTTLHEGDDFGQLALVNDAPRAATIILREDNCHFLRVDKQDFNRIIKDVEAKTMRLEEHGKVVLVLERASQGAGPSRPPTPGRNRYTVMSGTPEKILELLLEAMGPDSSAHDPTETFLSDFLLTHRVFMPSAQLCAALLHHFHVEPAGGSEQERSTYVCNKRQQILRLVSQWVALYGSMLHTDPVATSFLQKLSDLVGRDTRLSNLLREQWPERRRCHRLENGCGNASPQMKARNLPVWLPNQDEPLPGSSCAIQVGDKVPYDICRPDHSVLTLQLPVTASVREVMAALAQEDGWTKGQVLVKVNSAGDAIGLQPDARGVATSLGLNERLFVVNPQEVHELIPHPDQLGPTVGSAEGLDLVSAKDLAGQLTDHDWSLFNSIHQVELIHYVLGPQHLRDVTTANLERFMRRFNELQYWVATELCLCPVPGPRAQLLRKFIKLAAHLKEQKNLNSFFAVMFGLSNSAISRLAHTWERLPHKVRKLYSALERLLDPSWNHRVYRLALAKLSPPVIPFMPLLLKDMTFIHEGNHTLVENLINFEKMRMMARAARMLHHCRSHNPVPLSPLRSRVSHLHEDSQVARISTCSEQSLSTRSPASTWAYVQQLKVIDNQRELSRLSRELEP
Briefly: Inhibition of recombinant EPAC1 (unknown origin) assessed as inhibition of cAMP-mediated RAP1-GDP exchange activity at 25 uM by spectrofluorometric analysis. The essentials:
as §1

For experiment [5], the species on record is Homo sapiens. Kind of experiment: Inhibition of PKA1 (unknown origin) assessed as inhibition of cAMP-induced activation at 25 uM by spectrophotometric analysis. The essentials: as §2
Experiment [6] has as its target T1, Rap guanine nucleotide exchange factor 4. Conditions: HEK293, 10 uM.
Target sequence in this assay (Q8WZA2 whole entry, looked up): as the sequence (Q8WZA2 whole entry) above
The subject of the next experiment is HEK293. Kind of experiment: Inhibition of N-terminal CFP/C-terminal YFP tagged PKA (unknown origin) expressed in HEK293 cells assessed as inhibition of 8-Br-cAMP-AM-induced activation at 10 uM by FRET assay. As to conditions: Homo sapiens. It counts as cell-based.
Experiment [7] deals with T2, Rap guanine nucleotide exchange factor 3 (Homo sapiens). Briefly: Inhibition FL-tagged full length human EPAC1 expressed in HEK293 cells assessed as inhibition of 007-AM-induced activation at 10 uM by FRET assay. It counts as cell-based.

For the compound `Cc1cc(C)c(S(=O)(=O)n2ccc3cnccc32)c(C)c1`, in experiment [1], the pIC50 is 5.05. As for `Cc1ccc(Nc2c(C)cc(C)cc2C)cc1`, the pIC50 in experiment [1] was 5.42. `Cc1cc(C)c(S(=O)(=O)c2cc(C)c(C)cc2C)c(C)c1`: the pIC50 in experiment [1] is 6.15. On the same count and under the same terms, next, `Cc1cc(C)c(S(=O)(=O)c2ccc(OC3CCN(C(=O)OC(C)(C)C)CC3)cc2)c(C)c1`: less than 3.52. Turning to `Cc1cc(C)c(S(=O)(=O)n2ccc3ccccc32)c(C)c1`, in experiment [1], the pIC50 is 5.92.

As for `Cc1cc(C)c(S(=O)(=O)c2ccc(OC3CCCCC3)cc2)c(C)c1`, in experiment [1], the negative logarithm of the IC50 (pIC50) is less than 3.52.

On to `COc1ccc(S(=O)(=O)c2c(C)cc(C)cc2C)cc1`, for which, in experiment [1], the negative logarithm of the IC50 (pIC50) is 5.72. For the compound `CCc1cccn1S(=O)(=O)c1ccccc1C`, in experiment [1], the pIC50 is 5.28. In the case of `Cc1cc(C)c(Nc2cc(Cl)cc(Cl)c2)c(C)c1`, the pIC50 in experiment [1] is 6.05.

On to `Cc1ccc(S(=O)(=O)c2c(C)cc(C)cc2C)cc1`, for which, in experiment [2], the inhibition entry was “Active”. Moreover, the inhibition entry (in the experiment listed under Homo sapiens [3]; in experiment [4]; in the experiment listed under Homo sapiens [5]) was “inactive” throughout. `COC(=O)c1ccc2c(ccn2S(=O)(=O)c2c(C)cc(C)cc2C)c1`: the pIC50 in experiment [1] is less than 3.52. On the same count and under the same terms, next, `Cc1cc(C)c(S(=O)(=O)n2ccc3cccnc32)c(C)c1`: 5.62. Consider `Nc1ccc(Nc2ccc(N)cc2S(=O)(=O)O)cc1`, for which the pIC50 in experiment [1] was 4.74. As for `Cc1cc(C)c(S(=O)(=O)c2ccc(OCCN)cc2)c(C)c1`, the pIC50 in experiment [1] was less than 3.52.

Regarding `Cc1cc(C)c(Nc2nc(C)c(C)s2)c(C)c1`, the pIC50 in experiment [1] is less than 3.52. Consider `Cc1cc(C)c(S(=O)(=O)n2ccc3ncccc32)c(C)c1`, for which the pIC50 in experiment [1] was 5.42. On to `Cc1cc(C)c(S(=O)(=O)n2cc(C)cc2C)c(C)c1`, for which the inhibition entry in experiment [2] and in experiment [6] was “Active” in each case. For the same compound, the inhibition entry (in the experiment filed under Homo sapiens [3]; with HEK293; in experiment [4]; in experiment [7]; in the experiment filed under Homo sapiens [5]) was “inactive” in each case. For the compound `CCCCCc1ccc(S(=O)(=O)c2c(C)cc(C)cc2C)cc1`, in experiment [1], the negative-log IC50 (pIC50) was less than 3.52. Consider `Cc1cc(C)c(S(=O)(=O)n2ccc3cc(C(=O)O)ccc32)c(C)c1`, for which, in experiment [1], the pIC50 was 4.97. For `CCc1cccn1S(=O)(=O)c1ccc(C)cc1`, the pIC50 in experiment [1] is 5.40. Regarding `Cc1cc(C)c(S(=O)(=O)c2ccc(-c3ccc(F)nc3)cc2)c(C)c1`, the pIC50 in experiment [1] was less than 3.52.

For the compound `Cc1cc(C)c(Nc2cc(Cl)ccc2Cl)c(C)c1`, in experiment [2], the inhibition result was “Active”. Further, the inhibition entry (in the experiment listed under Homo sapiens [3]; in experiment [4]; in the experiment filed under Homo sapiens [5]) was “inactive” throughout. Further, the pIC50 in experiment [1] was 6.40. In the case of `Cc1cc(C)c(S(=O)(=O)c2ccc(OC3CCNCC3)cc2)c(C)c1`, in experiment [1], the pIC50 was less than 3.52. On the same count and under the same terms, the value for `CCc1cccn1S(=O)(=O)c1ccc(C)cc1C` was 5.89; that for `Cc1cc(C)c(S(=O)(=O)n2ccc3ccncc32)c(C)c1` was 4.90. For the compound `CCc1cccn1S(=O)(=O)c1ccc(OC)cc1`, in experiment [1], the pIC50 was 5.10.

As to `CCc1cccn1S(=O)(=O)c1cc(C)cc(C)c1`, in experiment [1], the pIC50 was 5.33.

Consider `Cc1cc(C)c(S(=O)(=O)c2ccc(O)cc2)c(C)c1`, for which the pIC50 in experiment [1] was 4.87. The same measure, in the same setting: next, `Cc1cc(C)c(S(=O)(=O)c2ccc(C3CCCCC3)cc2)c(C)c1`: less than 3.52; `CCc1cccn1S(=O)(=O)c1ccc(C(F)(F)F)cc1`: less than 3.52. Regarding `O=S(=O)(NCCNC/C=C/c1ccc(Br)cc1)c1cccc2cnccc12`, the inhibition result in the experiment listed under Homo sapiens [3] and in the experiment filed under Homo sapiens [5] was “Active” each time.

With `Cc1cc(C)c(S(=O)(=O)c2ccc(I)cc2)c(C)c1`, the pIC50 in experiment [1] is 5.40.
